Source: ChEMBL document CHEMBL4673342, “Lipid-Lowering Activities of Cucurbitacins Isolated from Trichosanthes cucumeroides and Their Synthetic Derivatives” (2020)
Active and inactive are the calls of the source. No cut-off for these calls is given here.

These molecules were tested on HepG2 (assay: Induction of […] uptake in human HepG2 cells at 5 uM by DIL probe based fluorescence assay).
Type: functional, cell-based
Summary of the method: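 HepG2 cells (passages 4–11) in DMEM/10% FBS were treated with DMSO or compound at 5 µM, then given DiI-labelled human plasma LDL (20 µg/mL) for 3 h at 37 °C in the dark. After ice-cold PBS/0.4% albumin rinses, cell-bound dye was extracted with isopropanol and fluorescence read at 520–578 nm. Uptake rate is relative to DMSO. Positive control nagilactone B at 5 µM; n = 3.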
`CC(=O)OC(C)(C)/C=C/C(=O)[C@](C)(O)[C@H]1[C@H](O)C[C@@]2(C)[C@@H]3CC=C4[C@@H](C[C@H](OC(=O)c5ccccc5)C(=O)C4(C)C)[C@]3(C)C(=O)C[C@]12C` was tested, and the Activity was “inactive”. `CC(=O)O[C@H]1C[C@@H]2C(=CC[C@@H]3[C@@]2(C)C(=O)C[C@]2(C)[C@@H]([C@@](C)(O)C(=O)/C=C/C(C)(C)OC(C)=O)[C@H](OC(=O)O)C[C@@]32C)C(C)(C)C1=O` was tested, and the Activity was “inactive”. `CC(=O)OC(C)(C)CCC(=O)[C@](C)(O)[C@H]1C(=O)C[C@@]2(C)[C@@H]3CC=C4[C@@H](CC(=O)C(=O)C4(C)C)[C@]3(C)C(=O)C[C@]12C` was tested, and the Activity was “inactive”. `CC(=O)O[C@@H]1C[C@@]2(C)[C@@H]3CC=C4[C@@H](CC(=O)[C@H](O)C4(C)C)[C@]3(C)C(=O)C[C@]2(C)[C@H]1[C@@](C)(O)C(=O)CCC(C)(C)OC(C)=O` was tested, and the Activity was “inactive”. In the case of `CC(=O)OC(C)(C)CCC(=O)[C@](C)(O)[C@H]1[C@H](OC(=O)c2ccccc2)C[C@@]2(C)[C@@H]3CC=C4[C@@H](C[C@H](OC(=O)c5ccccc5)C(=O)C4(C)C)[C@]3(C)C(=O)C[C@]12C`, the Activity is reported as “inactive”. In the case of `CC(=O)OC(C)(C)/C=C/C(=O)[C@](C)(O)[C@H]1[C@H](O)C[C@@]2(C)[C@@H]3[C@@H](O)C=C4[C@@H](C[C@H](O)C(=O)C4(C)C)[C@]3(C)C(=O)C[C@]12C`, the Activity is reported as “Active”. `CC(C)(O)/C=C/C(=O)[C@](C)(O)[C@H]1[C@H](O)C[C@@]2(C)[C@@H]3CC=C4[C@@H](C[C@H](O)[C@@H](O)C4(C)C)[C@]3(C)C(=O)C[C@]12C` was tested, and the Activity was “Active”. `CC(=O)O[C@H]1C(=O)C[C@@H]2C(=CC[C@@H]3[C@@]2(C)C(=O)C[C@]2(C)[C@@H]([C@@](C)(O)C(=O)CCC(C)(C)OC(C)=O)[C@H](O)C[C@@]32C)C1(C)C` was tested, and the Activity was “inactive”. In the case of `CC(=O)OC(C)(C)CCC(=O)[C@](C)(O)[C@H]1[C@H](O)C[C@@]2(C)[C@@H]3CC=C(C(C)(C)O)[C@@H](CC(=O)O)[C@]3(C)C(=O)C[C@]12C`, the Activity is reported as “Active”. `CC(=O)O[C@H]1C[C@@H]2C(=CC(=O)[C@@H]3[C@@]2(C)C(=O)C[C@]2(C)[C@@H]([C@@](C)(O)C(=O)/C=C/C(C)(C)OC(C)=O)[C@H](OC(=O)O)C[C@@]32C)C(C)(C)C1=O` was tested, and the Activity was “Active”. For `CC(=O)OC(C)(C)/C=C/C(=O)[C@](C)(O)[C@H]1[C@H](O)C[C@@]2(C)[C@@H]3CC=C4[C@@H](CC(=O)[C@H](O)C4(C)C)[C@]3(C)C(=O)C[C@]12C`, the Activity was “Active”. With `CC(=O)OC(C)(C)CCC(=O)[C@](C)(O)[C@H]1[C@H](O)C[C@@]2(C)[C@@H]3CC=C(C(C)(C)C(=O)O)[C@@H](CC(=O)O)[C@]3(C)C(=O)C[C@]12C` the Activity was “Active”. For `CC(=O)OC(C)(C)/C=C/C(=O)[C@](C)(O)[C@H]1[C@H](O)C[C@@]2(C)[C@@H]3[C@@H](O)C=C4[C@@H](CC(=O)[C@H](O)C4(C)C)[C@]3(C)C(=O)C[C@]12C`, the Activity was “Active”. For `CC(=O)OC(C)(C)/C=C/C(=O)[C@](C)(O)[C@H]1C(=O)C[C@@]2(C)[C@@H]3CC=C4[C@@H](CC(=O)C(=O)C4(C)C)[C@]3(C)C(=O)C[C@]12C`, the Activity was “inactive”. `CC(C)(O)CCC(=O)[C@](C)(O)[C@H]1[C@H](O)C[C@@]2(C)[C@@H]3CC=C4[C@@H](C[C@H](O)C(=O)C4(C)C)[C@]3(C)C(=O)C[C@]12C` was tested, and the Activity was “Active”. `CO[C@H](CC(=O)[C@](C)(O)[C@H]1[C@H](O)C[C@@]2(C)[C@@H]3CC=C4[C@@H](C[C@H](O)C(=O)C4(C)C)[C@]3(C)C(=O)C[C@]12C)C(C)(C)O` was tested, and the Activity was “Active”. For `CC(=O)OC(C)(C)/C=C/C(=O)[C@](C)(O)[C@H]1[C@H](O)C[C@@]2(C)[C@@H]3CC=C4[C@@H](C[C@H](OC5O[C@H](CO)[C@@H](O)[C@H](O)[C@H]5C)C(=O)C4(C)C)[C@]3(C)C(=O)C[C@]12C` (stereo not given in full), the Activity was “Active”. `CC(=O)OC(C)(C)CCC(=O)[C@](C)(O)[C@H]1[C@H](O)C[C@@]2(C)[C@@H]3[C@@H](O)C=C4[C@@H](CC(=O)[C@H](O)C4(C)C)[C@]3(C)C(=O)C[C@]12C` was tested, and the Activity was “Active”. For `CCC(=O)O[C@H]1C[C@@H]2C(=CC[C@@H]3[C@@]2(C)C(=O)C[C@]2(C)[C@@H]([C@@](C)(O)C(=O)CCC(C)(C)OC(C)=O)[C@H](OC(=O)CC)C[C@@]32C)C(C)(C)C1=O`, the Activity was “inactive”. `CC(=O)OC(C)(C)/C=C/C(=O)[C@](C)(O)[C@H]1[C@H](O)C[C@@]2(C)[C@@H]3CC=C4[C@@H](C[C@H](O)C(=O)C4(C)C)[C@]3(C)C(=O)C[C@]12C` was tested, and the Activity was “Active”. `CC1(C)C(=O)[C@@H](O)C[C@@H]2C1=C[C@H](O)[C@@H]1[C@@]2(C)C(=O)C[C@]2(C)[C@@H](C=O)[C@H](O)C[C@@]12C` was tested, and the Activity was “Active”. `CC(=O)O[C@@H]1C[C@@]2(C)[C@@H]3CC=C4[C@@H](CC(=O)[C@H](OC(C)=O)C4(C)C)[C@]3(C)C(=O)C[C@]2(C)[C@H]1[C@@](C)(O)C(=O)/C=C/C(C)(C)OC(C)=O` was tested, and the Activity was “inactive”. In the case of `CC(=O)OC1C[C@@H]2C(=CC(=O)[C@@H]3[C@@]2(C)C(=O)C[C@]2(C)[C@@H]([C@@](C)(O)C(=O)CCC(C)(C)OC(C)=O)[C@H](OC(C)=O)C[C@@]32C)C(C)(C)C1O` (stereo not given in full), the Activity is reported as “Active”. With `CC(C)(O)/C=C/C(=O)[C@](C)(O)[C@H]1[C@H](O)C[C@@]2(C)[C@@H]3CC=C4[C@@H](CC(O)C(=O)C4(C)C)[C@]3(C)C(=O)C[C@]12C` (stereo not given in full) the Activity was “Active”. With `CC(=O)O[C@H]1C(=O)C[C@@H]2C(=CC[C@@H]3[C@@]2(C)C(=O)C[C@]2(C)[C@@H]([C@@](C)(O)C(=O)/C=C/C(C)(C)OC(C)=O)[C@H](O)C[C@@]32C)C1(C)C` the Activity was “inactive”. With `CC(=O)O[C@@H]1C[C@@]2(C)[C@@H]3CC=C4[C@@H](CC(=O)[C@H](OC(C)=O)C4(C)C)[C@]3(C)C(=O)C[C@]2(C)[C@H]1[C@@](C)(O)C(=O)CCC(C)(C)OC(C)=O` the Activity was “inactive”. In the case of `CC1(C)C(=O)[C@@H](O)C[C@@H]2C1=CC[C@@H]1[C@@]2(C)C(=O)C[C@]2(C)[C@@H]([C@@](C)(O)C(=O)C[C@H](O)C(C)(C)O)[C@H](O)C[C@@]12C`, the Activity is reported as “Active”. `CC(=O)OC(C)(C)CCC(=O)[C@](C)(O)[C@H]1[C@H](O)C[C@@]2(C)[C@@H]3[C@@H](O)C=C4[C@@H](CC(=O)[C@@H](O)C4(C)C)[C@]3(C)C(=O)C[C@]12C` was tested, and the Activity was “Active”. `CC(C)(O)/C=C/C(=O)[C@](C)(O)[C@H]1[C@H](O)C[C@@]2(C)[C@@H]3CC=C4[C@@H](C=C(O)C(=O)C4(C)C)[C@]3(C)C(=O)C[C@]12C` was tested, and the Activity was “Active”. For `CC(=O)O[C@H]1C[C@@H]2C(=CC[C@@H]3[C@@]2(C)C(=O)C[C@]2(C)[C@@H]([C@@](C)(O)C(=O)/C=C/C(C)(C)OC(C)=O)[C@H](O)C[C@@]32C)C(C)(C)C1=O`, the Activity was “inactive”. With `CC(=O)OC(C)(C)/C=C/C(=O)[C@](C)(O)[C@H]1[C@H](OC(=O)c2ccccc2)C[C@@]2(C)[C@@H]3CC=C4[C@@H](C[C@H](OC(=O)c5ccccc5)C(=O)C4(C)C)[C@]3(C)C(=O)C[C@]12C` the Activity was “inactive”. In the case of `CC(=O)OC(C)(C)CCC(=O)[C@](C)(O)[C@H]1[C@H](O)C[C@@]2(C)[C@@H]3CC=C4[C@@H](C[C@H](OC(=O)CCC(=O)O)C(=O)C4(C)C)[C@]3(C)C(=O)C[C@]12C`, the Activity is reported as “inactive”. In the case of `CC(C)(O)CCC(=O)[C@](C)(O)[C@H]1[C@H](O)C[C@@]2(C)[C@@H]3CC=C4[C@@H](C=C(O)C(=O)C4(C)C)[C@]3(C)C(=O)C[C@]12C`, the Activity is reported as “Active”. With `CC(=O)OC(C)(C)/C=C/C(=O)[C@](C)(O)[C@H]1C(=O)C[C@@]2(C)[C@@H]3CC=C4[C@@H](C[C@H](O)C(=O)C4(C)C)[C@]3(C)C(=O)C[C@]12C` the Activity was “inactive”. With `CC(=O)O[C@H]1C[C@@H]2C(=CC[C@@H]3[C@@]2(C)C(=O)C[C@]2(C)[C@@H]([C@@](C)(O)C(=O)CCC(C)(C)OC(C)=O)[C@H](OC(C)=O)C[C@@]32C)C(C)(C)C1=O` the Activity was “inactive”. With `CC(=O)OC(C)(C)CCC(=O)[C@](C)(O)[C@H]1C(=O)C[C@@]2(C)[C@@H]3CC=C4[C@@H](C[C@H](O)C(=O)C4(C)C)[C@]3(C)C(=O)C[C@]12C` the Activity was “inactive”. For `CC(=O)O[C@@H]1C[C@@]2(C)[C@@H]3CC=C4[C@@H](CC(=O)[C@H](O)C4(C)C)[C@]3(C)C(=O)C[C@]2(C)[C@H]1[C@@](C)(O)C(=O)/C=C/C(C)(C)OC(C)=O`, the Activity was “inactive”. In the case of `CC(=O)OC(C)(C)[C@H](O)CC(=O)[C@](C)(O)[C@H]1[C@H](O)C[C@@]2(C)[C@@H]3[C@@H](O)C=C4[C@@H](CC(=O)[C@@H](O)C4(C)C)[C@]3(C)C(=O)C[C@]12C`, the Activity is reported as “Active”. With `CC(=O)O[C@@H]1C[C@@]2(C)[C@@H]3CC=C4[C@@H](C[C@H](O)C(=O)C4(C)C)[C@]3(C)C(=O)C[C@]2(C)[C@H]1[C@@](C)(O)C(=O)/C=C/C(C)(C)OC(C)=O` the Activity was “inactive”. `CC(=O)OC(C)(C)CCC(=O)[C@](C)(O)[C@H]1[C@H](O)C[C@@]2(C)[C@@H]3[C@@H](O)C=C4[C@@H](C[C@H](O)C(=O)C4(C)C)[C@]3(C)C(=O)C[C@]12C` was tested, and the Activity was “Active”. With `CO[C@@H](CC(=O)[C@](C)(O)[C@H]1[C@H](O)C[C@@]2(C)[C@@H]3CC=C4[C@@H](C[C@H](O)C(=O)C4(C)C)[C@]3(C)C(=O)C[C@]12C)C(C)(C)O` the Activity was “Active”. For `CC(=O)OC(C)(C)CCC(=O)[C@](C)(O)[C@H]1[C@H](O)C[C@@]2(C)[C@@H]3CC=C4[C@@H](C[C@H](OC(=O)c5ccccc5)C(=O)C4(C)C)[C@]3(C)C(=O)C[C@]12C`, the Activity was “inactive”. For `CC1(C)C(=O)[C@@H](O)C[C@@H]2C1=CC[C@@H]1[C@@]2(C)C(=O)C[C@]2(C)[C@@H]([C@@](C)(O)C(=O)C[C@@H](O)C(C)(C)O)[C@H](O)C[C@@]12C`, the Activity was “Active”. With `CC(=O)OC(C)(C)CCC(=O)[C@](C)(O)[C@H]1[C@H](O)C[C@@]2(C)[C@@H]3CC=C4[C@@H](C[C@H](O)C(=O)C4(C)C)[C@]3(C)C(=O)C[C@]12C` the Activity was “Active”. For `CC(=O)OC(C)(C)CCC(=O)[C@](C)(O)[C@H]1[C@H](O)C[C@@]2(C)[C@@H]3CC=C4[C@@H](C[C@H](OC5O[C@H](CO)[C@@H](O)[C@H](O)[C@H]5C)C(=O)C4(C)C)[C@]3(C)C(=O)C[C@]12C` (stereo not given in full), the Activity was “Active”.
